# Test results reported in ChEMBL document CHEMBL1125077, “Synthetic and computer-assisted analyses of the pharmacophore for the benzodiazepine receptor inverse agonist site” (J Med Chem, 1990).
# Molecular target: GABA-A receptor; anion channel
# Experiment: In vitro inhibition of 3[H]Diazepam binding to Benzodiazepine receptor from rat cerebral cortical membranes; value ranges from 4-12 nM
# Type: cell membranes, Membrane
row,SMILES,IC50
1,S=C=Nc1cc2c3ccccc3nc-2c[nH]1,4 nM

# Molecular target: GABA-A receptor; anion channel
# Experiment: In vitro inhibition of 3[H]Diazepam binding to Benzodiazepine receptor from rat cerebral cortical membranes
# Type: cell membranes, Membrane
# Procedure, shortened: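 Rat cerebral cortex (decapitation) homogenized in 50 mM Tris-HCl pH 7.4, spun 20000g 20 min at 4 °C, washed three times, resuspended in 50 volumes buffer. Incubated with [3H]diazepam (final 2 nM) at 4 °C for 120 min, then filtered on GF/B with ice-cold buffer washes. Nonspecific binding taken with 10 μM flunitrazepam. IC50 from Hill plots, at least six inhibitor concentrations, mean of three or more experiments.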
row,SMILES,IC50
1,CCOC(=O)c1cc2c3ccccc3c(N=O)c-2c[nH]1,5000 nM
2,COC(=O)c1cc2c3ccccc3n3c(=O)ccc(n1)c23,100 nM
3,CCOC(=O)c1cc2c(cn1)[nH]c1ccccc12,5 nM
4,CC(C)Oc1cc2c(cn1)[nH]c1ccccc12,500 nM
5,CCCCOc1cc2c(cn1)[nH]c1ccccc12,98 nM
6,CCCC(=O)c1cc2c(cn1)[nH]c1ccccc12,2.8 nM
7,c1ccc2c(c1)[nH]c1c2ccc2[nH]c3ccccc3c21,1970 nM
8,Cc1ccc2c(c1)[nH]c1c3c4ccccc4nc-3c[nH]c12,10 nM
9,CCOC(=O)c1cc2c(cn1)Cc1ccccc1-2,680 nM
10,CCOC(=O)c1cc2c(cn1)nc(O)c1ccccc12,2400 nM
11,Cc1nccc2c1[nH]c1ccccc12 [HARMAN],12400 nM

# The next lines start with the values.
row,IC50,SMILES
1,9200 nM,CCOC(=O)c1cc2c(cn1)oc1ccccc12
2,7540 nM,CCc1nc(C(=O)OC)cc2c1[nH]c1ccccc12
3,6860 nM,Cc1cccc2[nH]c3c4c5ccccc5nc-4c[nH]c3c12
4,4660 nM,C[n+]1cc2[nH]c3ccccc3c2c2[nH]c3ccccc3c21
5,1700 nM,CCOC(=O)c1cc2c(cn1)sc1ccccc12
6,750 nM,CC(C)(C)COC(=O)c1cc2c3ccccc3nc-2c[nH]1
7,653 nM,COC(=O)c1cc2[nH]c3ccccc3c2cn1
8,285 nM,CCc1nc2c3ccccc3[nH]c2c2c1[nH]c1ccccc12
9,245 nM,CCCCc1cc2c(cn1)[nH]c1ccccc12
10,10 nM,CC(C)(C)OC(=O)c1cc2c3ccccc3nc-2c[nH]1
11,9 nM,COC(=O)c1cc2c3ccccc3n(C(C)=O)c2cn1
